Measurements gathered from unrelated publications.
Protocols differ between the studies behind these lines.
Target: TGF-beta receptor type-1 (TGFBR1, Homo sapiens, UniProt P36897)
Residues used in one study (P36897 1-503): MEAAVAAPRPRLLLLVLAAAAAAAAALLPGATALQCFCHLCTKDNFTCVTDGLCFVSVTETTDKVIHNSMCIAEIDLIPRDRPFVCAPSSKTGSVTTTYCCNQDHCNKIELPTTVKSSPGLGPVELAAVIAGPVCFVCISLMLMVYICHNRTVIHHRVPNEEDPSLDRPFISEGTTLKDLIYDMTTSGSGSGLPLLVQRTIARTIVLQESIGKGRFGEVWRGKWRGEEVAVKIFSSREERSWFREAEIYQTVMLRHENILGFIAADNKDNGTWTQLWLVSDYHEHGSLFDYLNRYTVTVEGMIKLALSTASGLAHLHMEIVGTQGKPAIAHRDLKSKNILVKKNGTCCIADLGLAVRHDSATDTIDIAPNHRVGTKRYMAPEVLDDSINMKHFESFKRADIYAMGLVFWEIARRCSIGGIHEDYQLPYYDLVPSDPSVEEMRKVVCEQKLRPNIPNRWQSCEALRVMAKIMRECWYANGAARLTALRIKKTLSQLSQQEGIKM

O=C(Nc1cccnn1)N1CCC(=Cc2cccc(Oc3ccc(C(F)(F)F)cn3)c2)CC1  remaining binding (cell-free assay, competition with immobilised ligand; 1 µM): 61%
C[C@H]1CCN(c2nccc(-c3cnn4ncccc34)n2)C1  remaining binding (binding; 1 µM): 76%
C[C@@H]1CN(c2ccc3ncc(-c4ccc5[nH]nc(C6CC6)c5c4)n3n2)C[C@H](C)O1  remaining binding (binding, competition with immobilised ligand; 0.5 µM): 100%
CN([C@@H]1CCc2c(CC(=O)O)c3ccccc3n2C1)S(=O)(=O)c1ccc(F)cc1  remaining binding (cell-free assay, competition with immobilised ligand; 1 µM): 100%
O=C(NCCCN1CCOCC1)c1ccc(Nc2nccc(-c3cc4ccccc4s3)n2)cc1  remaining binding (binding, competition with immobilised ligand; 1 µM): 58%
COc1ccc2c(c1)O[C@H](c1ccc(OC)c(OC)c1)C[C@@H]2NC(=O)C1(c2ccc3c(c2)OC(F)(F)O3)CC1  remaining binding (cell-free assay, competition with immobilised ligand; 1 µM): 100%
c1cnn2ncc(-c3ccnc(N4CCC45COC5)n3)c2c1  remaining binding (binding; 1 µM): 78%
O=C(NCC1CCOCC1)c1n[nH]cc1NC(=O)c1c(F)cccc1F  remaining binding (binding, competition with immobilised ligand; 1 µM): 96%
C=CC(=O)N1CCC(C(=O)NCC(=O)N2CCN(c3nc(-c4cnc(N)nc4C(F)F)nc(N4CCOCC4)n3)CC2)CC1  remaining binding (binding, competition with immobilised ligand; 1 µM): 100%
O=S(=O)(NC1CCC(c2cc(F)ccc2F)(S(=O)(=O)c2ccc(Cl)cc2)CC1)C(F)(F)F (stereo not shown)  remaining binding (cell-free assay, competition with immobilised ligand; 1 µM): 100%
O=C(NCCCN1CCOCC1)c1ccc(Nc2ncc(Cl)c(-c3ccc(Cl)s3)n2)cc1  remaining binding (binding, competition with immobilised ligand; 1 µM): 69%
COc1cnc(Nc2cccc(S(N)(=O)=O)c2)nc1N1CCN(c2ccccc2)CC1  remaining binding (binding, competition with immobilised ligand; 1 µM): 100%
Cc1cnn2ncc(-c3ccnc(N(C)C)n3)c2c1  remaining binding (binding; 1 µM): 100%
COc1ncc2cc3ccccc3nc2c1C#N  remaining binding (cell-free assay, competition with immobilised ligand; 5 µM): 92%
F[C@@H]1CCN(c2nccc(-c3cnn4ncccc34)n2)C1  remaining binding (binding; 1 µM): 100%
C[C@H](c1ccc(F)cc1)N(Cc1cccc(C(=O)O)c1)C(=O)c1cnc2ccccc2c1  remaining binding (cell-free assay, competition with immobilised ligand; 1 µM): 96%
